Compound activity from PubChem BioAssay.
Compounds with a hit are over-represented: about 3.7% of the library has one in this group of screens.
Kir21 inh: inhibitors of mouse Kir2.1 inward-rectifier potassium channel; B-score at 10 µM; HEK293-Kir2.1, FluxOR thallium flux fluorescence; stronger effect = lower value; 310,000 compounds, 0.85% hits; P35561;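 active means fluorescence ratio B-score at or below minus 3 SD of library scores, with starting-brightness B-score within 2 SD, cut at about -4.2 in these data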;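 further: channel flux triggered by added potassium and thallium sulfate stimulus; B-score of peak minus minimum fluorescence over baseline after thallium stimulus; more negative B-score means stronger Kir2.1 block with less thallium influx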
Target sequence (P35561 whole entry, looked up): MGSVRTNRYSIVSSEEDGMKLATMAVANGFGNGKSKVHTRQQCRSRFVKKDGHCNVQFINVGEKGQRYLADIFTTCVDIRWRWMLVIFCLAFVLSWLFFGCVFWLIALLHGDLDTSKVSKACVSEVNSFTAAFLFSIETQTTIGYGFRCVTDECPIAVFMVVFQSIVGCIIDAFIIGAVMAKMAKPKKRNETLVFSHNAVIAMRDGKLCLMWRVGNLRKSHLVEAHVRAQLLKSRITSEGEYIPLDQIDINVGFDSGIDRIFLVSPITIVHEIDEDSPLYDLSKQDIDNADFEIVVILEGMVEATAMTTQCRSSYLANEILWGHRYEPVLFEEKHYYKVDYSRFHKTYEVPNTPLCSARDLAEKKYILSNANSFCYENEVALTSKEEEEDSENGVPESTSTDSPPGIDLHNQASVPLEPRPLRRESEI
KCNK3 block: human KCNK3 channel inhibition, primary screen; O14649; CHO-KCNK3 thallium flux, FluxOR fluorescence; stronger effect = lower value; B-score at 10 µM; 340,000 compounds, 0.84% hits;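 active means B-score under library mean minus 4 SD, starting fluorescence ratio at most library mean plus 5 SD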;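 further: more negative B-score means stronger inhibition of thallium flux through KCNK3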
KCNQ1 block: blocks the human KCNQ1 potassium channel; P51787; CHO-K1 KCNQ1, FluxOR thallium flux fluorescence; stronger effect = higher value; B-score at 10 µM; 310,000 compounds, 1.3% hits;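 active means compounds whose thallium flux B-score, printed positive for inhibition, exceeds three library SD while starting fluorescence stays within three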;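 further: channel opened by potassium depolarization with thallium stimulus after 20 min compound exposure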
hERG rescue: compounds protecting human hERG from proarrhythmic drug block | Q12809 | CHO-hERG, FluxOR thallium flux, dofetilide IC70 present | activation (rescue from dofetilide block), less the hit threshold, % at 10 µM | 310,000 compounds, 0.51% hits | AID 1511;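 active means activation above the mean of controls blocked by dofetilide plus 5 SD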;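 further: thallium influx through hERG after potassium depolarization seen as dye fluorescence rise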
KCNQ1 act: human KCNQ1 channel potentiation or activation; B-score at 10 µM; CHO-K1 KCNQ1, thallium flux FluxOR fluorescence; stronger effect = higher value; 310,000 compounds, 0.35% hits;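 active means fluorescence ratio B-score, a plate-corrected score, at least three library SD, with initial intensity B-score within 5 SD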
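Test system: CHO-K1 cells stably expressing KCNQ1 / Medium: assay buffer / Also added: depolarizing K+/Tl+ stimulus, K2SO4 and Tl2SO4 each 12.5 mM in 5x stock / Incubation: 90 min dye loading and 20 min compound exposure, both at room temperature / Signal: thallium influx via FluxOR fluorescence, kinetic imaging / Evaluation: B score of baseline-normalized fluorescence ratio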
KCNK9 inh: blocks the human KCNK9 two-pore domain potassium channel; AID 488922; 310,000 compounds, 1.2% hits; B-score at 10 µM; HEK293 KCNK9, FluxOR thallium flux fluorescence; stronger effect = lower value;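 active means ratio B-score over 3 SD below the library mean, with starting fluorescence within 5 SD of its mean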;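 further: negative B-score means less thallium flux so channel inhibition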
KCNK9 inh conf: confirmation of human KCNK9 potassium channel inhibitors; shares compounds with KCNK9 inh; HEK293 KCNK9 cells, FluxOR thallium flux fluorescence; inhibition, % at 10 µM; 4,900 compounds, 43% hits; AID 492992;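 active means thallium signal inhibited by more than 5 SD of the compound-free buffer control wells, on both duplicate plates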
Kir21 sel: tests whether KCNK9 modulators also affect mouse Kir2.1; shares compounds with KCNK9 inh; Kir2.1 cells, FluxOR thallium flux fluorescence; inhibition, % at 10 µM; 4,900 compounds, 4% hits;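 active means thallium signal drop more than 5 SD beyond the mean of the no-compound control wells, seen in both duplicate plates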;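 further: signal is fluorescence rise after thallium addition divided by baseline fluorescence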
HEK293 Tl ctr: non-induced cell nonspecific activity of KCNK9 modulators | non-induced KCNK9-HEK293, FluxOR thallium flux | AID 492997 | inhibition, % at 10 µM | 4,900 compounds, 40% hits | shares compounds with KCNK9 inh;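 active means thallium signal drop beyond 5 SD of the untreated control mean, on both duplicate plates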
Of the large screens only hits and unclear results are named; the others gave an inactive call (follow-up assays come after a bar, where shown).

CCOC(=O)c1c(-c2ccccc2)csc1NC(=O)CSc1nc(N)cc(N)n1	none
Cc1nc(NC(=O)c2ccccc2)sc1C1(C)CC(c2c(Cl)cccc2Cl)=NO1 (stereo not drawn)	KCNK9 inh -9.8 | KCNK9 inh conf 55% | Kir21 sel inactive | HEK293 Tl ctr 36%
CSc1ccc(C(=O)N2CCc3ccc(NC(=O)c4ccccn4)cc3C2)cc1	none
Nc1c2c(nc3sc4c(c13)CCCC4)-c1ccccc1CC2	none
COc1ccc(C(=O)N(Cc2nc(-c3ccc(C)cc3)no2)C2CCCCC2)cc1OC	none | KCNK9 inh conf inactive | Kir21 sel inactive | HEK293 Tl ctr inactive
CCn1c(SCC(=O)N(Cc2ccccc2)C2CCS(=O)(=O)C2)nc2ccccc2c1=O (stereo not drawn)	none
O=C(Cc1cccs1)NCCS(=O)(=O)N1CCN(c2cccc(Cl)c2)CC1	none
Cc1cc(Oc2cnn(C(C)(C)C)c(=O)c2Cl)cc(C(C)C)c1	none | KCNK9 inh conf inactive | Kir21 sel inactive | HEK293 Tl ctr inactive
Cc1cc(NCCNC2=CC(=O)CCC2)nc2ccccc12	none
CCOC(=O)c1ccc(NC(=O)C2C3CCCCC32)cc1 (stereo not drawn)	KCNK9 inh -9.4 | KCNK9 inh conf inactive | Kir21 sel inactive | HEK293 Tl ctr inactive
CCOC(=O)c1c(-c2ccc(-c3ccccc3)cc2)csc1NC(=O)C1C2CCC(O2)C1C(=O)O (stereo not drawn)	none | KCNK9 inh conf inactive | Kir21 sel inactive | HEK293 Tl ctr inactive
CCN(CC)c1ccc(/C=N/N2CCN(Cc3ccccc3Cl)CC2)cc1	KCNQ1 block 6 | KCNK9 inh conf inactive | Kir21 sel inactive | HEK293 Tl ctr inactive
Brc1cccc2sc(N3CCN(c4ccccc4)CC3)nc12	KCNK9 inh -14.1 | KCNK9 inh conf 47.0% | Kir21 sel inactive | HEK293 Tl ctr 29.5%
O=C(CSCc1ccc(Cl)cc1)Nc1ccc(S(=O)(=O)N2CCCCCC2)cc1	none | KCNK9 inh conf inactive | Kir21 sel inactive | HEK293 Tl ctr inactive
Cc1ccc(S(=O)(=O)NN2C(=O)/C(=C/c3ccc(F)cc3)SC2=S)cc1	none
Cc1cccc(C(=O)N2CCCC(Nc3ccc(C)c(C)c3)C2)n1 (stereo not drawn)	none | KCNK9 inh conf inactive | Kir21 sel inactive | HEK293 Tl ctr inactive
Cc1cc(C(=O)CSc2nn3c(=O)c(C(C)(C)C)nnc3s2)c(C)n1C1CC1	none | KCNK9 inh conf inactive | Kir21 sel inactive | HEK293 Tl ctr inactive
Cc1ccc(/C=N/N2CCN(C3c4ccccc4-c4ccccc43)CC2)s1	none | KCNK9 inh conf inactive | Kir21 sel inactive | HEK293 Tl ctr inactive
Cc1cc(C)cc(OCC(=O)O/N=C(\N)c2ccccc2Cl)c1	none | KCNK9 inh conf inactive | Kir21 sel inactive | HEK293 Tl ctr inactive
COc1cc(OC)cc(C(=O)N/N=C\c2ccoc2)c1	none
CC(C)(C)c1ccc(/C=C2\Oc3cc(O)ccc3C2=O)cc1	none
O=C1CC2(CCCC2)C(=O)N1CN1CCN(S(=O)(=O)c2ccc(Cl)c(Cl)c2)CC1	none (no result: Kir21 inh, KCNQ1 block, hERG rescue, KCNQ1 act, KCNK9 inh)
O=C(O)CCCCCn1c(SCC(=O)c2ccc(O)c(O)c2)nc2ccsc2c1=O	none
CCOC(=O)CC1=C(C(=O)OCC)C(c2cccnc2)C(C#N)=C(N)O1 (stereo not drawn)	none
O=C(c1ccc(Cl)c(S(=O)(=O)N2CCCCCC2)c1)N1CCCCC1	none
Cc1onc(-c2ccccc2Cl)c1C(=O)Nc1nnc(-c2ccc(F)cc2)s1	none
COc1cc2c(cc1OC)CN(C(=O)c1ccc(-c3ccccc3)cc1)CC2	none
O=C(Nc1cccc(-c2nc3ncccc3o2)c1)c1cc2ccccc2o1	KCNK9 inh -8.3 | KCNK9 inh conf 66% | Kir21 sel inactive | HEK293 Tl ctr inactive
O=C(CSc1nc2[nH]ncc2c(=O)n1-c1ccccc1)NCCc1ccccc1	none
O=C(/C=C/c1ccccc1)N1c2ccccc2Sc2ccc(C(F)(F)F)cc21	KCNK9 inh -9.2 | KCNK9 inh conf 26% | Kir21 sel inactive | HEK293 Tl ctr 36%
Cc1cc(=O)n2nc(N3CCCC(C(=O)NCc4ccccc4Cl)C3)sc2n1 (stereo not drawn)	none
CC(=O)Nc1ccc(NC(=S)Nc2ccccc2)cc1	none
O=S(=O)(NC1CC1)c1ccc(Cl)cc1F	none
Cc1cc(Cl)ccc1C(=O)C1CCCN(C(=O)c2ccoc2)C1 (stereo not drawn)	none | KCNK9 inh conf inactive | Kir21 sel inactive | HEK293 Tl ctr inactive
CCCCCn1c(=O)c(C(=O)c2ccccc2)nc2ccccc21	KCNK9 inh -14.6 | KCNK9 inh conf 45.5% | Kir21 sel inactive | HEK293 Tl ctr 30.5%
CCN(CC)S(=O)(=O)c1ccc(C)c(NC(=S)NC2CCCCC2)c1	none | KCNK9 inh conf inactive | Kir21 sel inactive | HEK293 Tl ctr inactive
Cc1cccc(N2CCN(Cc3nc(-c4ccc(F)cc4F)oc3C)CC2)n1	none | KCNK9 inh conf inactive | Kir21 sel inactive | HEK293 Tl ctr inactive
O=C(CCNc1ccc(Cl)cc1)c1cccs1	none
CC(C)C(=O)N1CCN(c2nc(-c3ccccc3)c3c(c2C#N)CCCC3)CC1	KCNK9 inh -8.6 | KCNK9 inh conf 40% | Kir21 sel inactive | HEK293 Tl ctr inactive
COc1cccc(CNC(=O)C23CN(Cc4ccccc4)CC2C(c2ccc([N+](=O)[O-])cc2)=NO3)c1 (stereo not drawn)	none | KCNK9 inh conf inactive | Kir21 sel inactive | HEK293 Tl ctr inactive
Cc1cccc(C(=O)Nc2ccc(NC(=O)c3ccccc3)cc2)c1	KCNK9 inh -11.4 | KCNK9 inh conf 54.0% | Kir21 sel inactive | HEK293 Tl ctr inactive
Cc1[nH]c2ccc(F)cc2c1CCN(Cc1ccncc1)C(=S)Nc1cccc(F)c1	KCNQ1 block 7, KCNK9 inh -8.13 | KCNK9 inh conf 36.0% | Kir21 sel inactive | HEK293 Tl ctr 27.0%
COc1ccc(NC2CCCN(C(=O)CCc3cccc(Cl)c3)C2)cc1 (stereo not drawn)	Kir21 inh -4.2 | KCNK9 inh conf inactive | Kir21 sel inactive | HEK293 Tl ctr inactive
CCCn1c(C)cc(C(=O)COC(=O)c2ccc(Cl)c(S(=O)(=O)N3CCCC3)c2)c1C	KCNK9 inh -18 | KCNK9 inh conf 65% | Kir21 sel inactive | HEK293 Tl ctr inactive
CC(=O)Nc1sc(C)c(C)c1C(=O)OCC(=O)Nc1ccccc1	none (no result: Kir21 inh, KCNQ1 block, hERG rescue, KCNQ1 act, KCNK9 inh)
